What was measured:
[1] = substrate: CC(C)(C)OC(=O)NCC[C@H](NC(=O)[C@H](CC1CCCCC1)NC(=O)N1CCOCC1)C(=O)NCCNC(=O)OCC1c2ccccc2-c2ccccc21; assay: Activity at recombinant cathepsin K
Summary of the method: (§1)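 Active-site-titrated (E-64) recombinant human cathepsins B, L, S and in-house cathepsin K, 10 nM final in pH 6.5 acetate/HEPES buffer with 300 mM NaCl, 0.001% Pluronic and L-cysteine; DMSO-dissolved Cy7/BHQ-3 quenched substrate 0.8–40 µM final (DMSO ≤1%); fluorescence read at 25 °C (λex 710, λem 767 nm); steady-state data fitted by non-linear least squares to Michaelis–Menten with substrate inhibition.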

[2] = substrate: CC(C)(C)OC(=O)NCC[C@H](NC(=O)[C@H](CC1CCCCC1)NC(=O)N1CCOCC1)C(=O)NCCNC(=O)OCC1c2ccccc2-c2ccccc21; assay: Ratio of Kcat/Km for recombinant cathepsin K; summary of the method: as §1
[3] = substrate: CC(C)(C)OC(=O)NCC[C@H](NC(=O)[C@H](CC1CCCCC1)NC(=O)N1CCOCC1)C(=O)NCCNC(=O)OCC1c2ccccc2-c2ccccc21; assay: (§2) Activity at recombinant cathepsin L; summary of the method: as §1
[4] = substrate: CCN(CC)c1ccc2nc3ccc(/N=N/c4ccc(N(C)CCCC(=O)NCCNC(=O)[C@H](CCNC(=O)CCCCCN5/C(=C\C=C\C=C\C=C\C6N(CC)c7ccc(S(=O)(=O)O)cc7C6(C)C)C(C)(C)c6cc(S(=O)(=O)[O-])ccc65)NC(=O)[C@H](CC5CCCCC5)NC(=O)N5CCOCC5)cc4)cc3[n+](-c3ccccc3)c2c1; assay: as §2; summary of the method: as §1
[5] = substrate: CC(C)(C)OC(=O)NCC[C@H](NC(=O)[C@H](CC1CCCCC1)NC(=O)N1CCOCC1)C(=O)NCCNC(=O)OCC1c2ccccc2-c2ccccc21; assay: (§3) Ratio of Kcat/Km for recombinant cathepsin L; summary of the method: as §1
[6] = substrate: CCN(CC)c1ccc2nc3ccc(/N=N/c4ccc(N(C)CCCC(=O)NCCNC(=O)[C@H](CCNC(=O)CCCCCN5/C(=C\C=C\C=C\C=C\C6N(CC)c7ccc(S(=O)(=O)O)cc7C6(C)C)C(C)(C)c6cc(S(=O)(=O)[O-])ccc65)NC(=O)[C@H](CC5CCCCC5)NC(=O)N5CCOCC5)cc4)cc3[n+](-c3ccccc3)c2c1; assay: as §3; summary of the method: as §1
[7] = substrate: CC(C)(C)OC(=O)NCC[C@H](NC(=O)[C@H](CC1CCCCC1)NC(=O)N1CCOCC1)C(=O)NCCNC(=O)OCC1c2ccccc2-c2ccccc21; assay: (§4) Activity at recombinant cathepsin S; summary of the method: as §1
[8] = substrate: CCN(CC)c1ccc2nc3ccc(/N=N/c4ccc(N(C)CCCC(=O)NCCNC(=O)[C@H](CCNC(=O)CCCCCN5/C(=C\C=C\C=C\C=C\C6N(CC)c7ccc(S(=O)(=O)O)cc7C6(C)C)C(C)(C)c6cc(S(=O)(=O)[O-])ccc65)NC(=O)[C@H](CC5CCCCC5)NC(=O)N5CCOCC5)cc4)cc3[n+](-c3ccccc3)c2c1; assay: as §4; summary of the method: as §1
[9] = substrate: CC(C)(C)OC(=O)NCC[C@H](NC(=O)[C@H](CC1CCCCC1)NC(=O)N1CCOCC1)C(=O)NCCNC(=O)OCC1c2ccccc2-c2ccccc21; assay: (§5) Ratio of Kcat/Km for recombinant cathepsin S; summary of the method: as §1
[10] = substrate: CCN(CC)c1ccc2nc3ccc(/N=N/c4ccc(N(C)CCCC(=O)NCCNC(=O)[C@H](CCNC(=O)CCCCCN5/C(=C\C=C\C=C\C=C\C6N(CC)c7ccc(S(=O)(=O)O)cc7C6(C)C)C(C)(C)c6cc(S(=O)(=O)[O-])ccc65)NC(=O)[C@H](CC5CCCCC5)NC(=O)N5CCOCC5)cc4)cc3[n+](-c3ccccc3)c2c1; assay: as §5; summary of the method: as §1

B1: Cathepsin K (Homo sapiens), P43235 (protein)
chain: MWGLKVLLLPVVSFALYPEEILDTHWELWKKTHRKQYNNKVDEISRRLIWEKNLKYISIHNLEASLGVHTYELAMNHLGDMTSEEVVQKMTGLKVPLSHSRSNDTLYIPEWEGRAPDSVDYRKKGYVTPVKNQGQCGSCWAFSSVGALEGQLKKKTGKLLNLSPQNLVDCVSENDGCGGGYMTNAFQYVQKNRGIDSEDAYPYVGQEESCMYNPTGKAAKCRGYREIPEGNEKALKRAVARVGPVSVAIDASLTSFQFYSKGVYYDESCNSDNLNHAVLAVGYGIQKGNKHWIIKNSWGENWGNKGYILMARNKNNACGIANLASFPKM
Km [1]: 89 µM | kcat/Km [2]: 187 M⁻¹ s⁻¹

B2: Procathepsin L (Homo sapiens), P07711 (protein)
chain: MNPTLILAAFCLGIASATLTFDHSLEAQWTKWKAMHNRLYGMNEEGWRRAVWEKNMKMIELHNQEYREGKHSFTMAMNAFGDMTSEEFRQVMNGFQNRKPRKGKVFQEPLFYEAPRSVDWREKGYVTPVKNQGQCGSCWAFSATGALEGQMFRKTGRLISLSEQNLVDCSGPQGNEGCNGGLMDYAFQYVQDNGGLDSEESYPYEATEESCKYNPKYSVANDTGFVDIPKQEKALMKAVATVGPISVAIDAGHESFLFYKEGIYFEPDCSSEDMDHGVLVVGYGFESTESDNNKYWLVKNSWGEEWGMGGYVKMAKDRRNHCGIASAASYPTV
Km [3]: 840 µM | Km [4]: 280 µM | kcat/Km [5]: 7070 M⁻¹ s⁻¹ | kcat/Km [6]: 187 M⁻¹ s⁻¹

B3: Cathepsin S (Homo sapiens), P25774 (protein)
chain: MKRLVCVLLVCSSAVAQLHKDPTLDHHWHLWKKTYGKQYKEKNEEAVRRLIWEKNLKFVMLHNLEHSMGMHSYDLGMNHLGDMTSEEVMSLMSSLRVPSQWQRNITYKSNPNRILPDSVDWREKGCVTEVKYQGSCGACWAFSAVGALEAQLKLKTGKLVSLSAQNLVDCSTEKYGNKGCNGGFMTTAFQYIIDNKGIDSDASYPYKAMDQKCQYDSKYRAATCSKYTELPYGREDVLKEAVANKGPVSVGVDARHPSFFLYRSGVYYEPSCTQNVNHGVLVVGYGDLNGKEYWLVKNSWGHNFGEEGYIRMARNKGNHCGIASFPSYPEI
Km [7]: 1.3 µM | Km [8]: 25 µM | kcat/Km [9]: 15100 M⁻¹ s⁻¹ | kcat/Km [10]: 14200 M⁻¹ s⁻¹

— ChEMBL document CHEMBL1667743, “Functional in vivo imaging of cysteine cathepsin activity in murine model of inflammation” (Bioorg Med Chem, 2011)
